Data reported in ChEMBL document CHEMBL4680236, “Design, synthesis and structure-activity relationships of novel 15-membered macrolides: Quinolone/quinoline-containing sidechains tethered to the C-6 position of azithromycin acylides” (Eur J Med Chem, 2020).
In brackets after ≈: the same amount, converted by molar mass.

Columns and labels:
Staphylococcus aureus [1] = test: Antibacterial activity against MLSB/methicillin-resistant Staphylococcus aureus 15B196 assessed as reduction in microbial growth; type: functional
Staphylococcus aureus [2] = test: Ratio of MBC to MIC against MLSB/methicillin-resistant Staphylococcus aureus 15B196; type: functional
Streptococcus pneumoniae [3] = test: Ratio of MBC to MIC against penicillin-susceptible Streptococcus pneumoniae PU09; type: functional
Escherichia coli [4] = test: Antibacterial activity against Escherichia coli JW5503-KanS depletion of toIC efflux gene assessed as reduction in microbial growth; type: functional
Streptococcus pneumoniae [5] = test: Antibacterial activity against penicillin-susceptible Streptococcus pneumoniae PU09 harboring mef gene assessed as reduction in microbial growth; type: functional
Streptococcus pneumoniae [6] = test: Bactericidal activity against penicillin-susceptible Streptococcus pneumoniae PU09 harboring mef gene; type: functional
Summary of the method: (§1)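 Bacteria were exposed to 1- to 8-fold their MIC of test sample, then transferred to fresh culture medium without antibacterial compound and incubated for the required time. Colonies were then counted. MBC is the lowest concentration giving a reduction in colony number of >3 Log₁₀.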

Streptococcus pneumoniae [7] = test: Ratio of MBC to MIC against MLSB-resistant Streptococcus pneumoniae 07P390 harboring ermB; type: functional
Haemophilus influenzae [8] = test: Bactericidal activity against azithromycin-susceptible Haemophilus influenzae ATCC 49247; type: functional
Summary of the method: (§2)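 Bacteria were exposed to 1- to 8-fold MIC of the sample, then transferred to fresh medium without antibacterial. After further incubation, colonies were counted. MBC was taken as the lowest concentration giving a >3 log10 reduction in colony number.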

Staphylococcus aureus [9] = test: Antibacterial activity against MLSB/methicillin/ciprofloxacin-resistant Staphylococcus aureus PU32 harboring ermA gene assessed as reduction in microbial growth; type: functional
Haemophilus influenzae [10] = test: Antibacterial activity against azithromycin-susceptible Haemophilus influenzae ATCC 49247 assessed as reduction in microbial growth relative to ciprofloxacin; type: functional
[11] = target: T1, DNA gyrase (Escherichia coli) (UniProt P0AES6+P0AES4); settings: time 15.0 min
Escherichia coli [12] = test: Antibacterial activity against Escherichia coli JW5503-1 depletion of toIC efflux gene assessed as reduction in microbial growth; type: functional
Streptococcus pyogenes [13] = test: Bactericidal activity against MLSB-resistant Streptococcus pyogenes 12-206 harboring ermA gene; type: functional; summary of the method: as §1
DNA gyrase = DNA gyrase (Escherichia coli, UniProt P0AES4+P0AES6); test: Inhibition of Escherichia coli DNA gyrase using relaxed DNA as substrate incubated for 15 mins by ethidium bromide-based agarose gel electrophoresis; type: protein-complex assay
Summary of the method: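 Supercoiling assay with relaxed pBR322 (0.3 µg), made by treating negatively supercoiled pBR322 with E. coli topoisomerase I, and 1 unit E. coli gyrase. Buffer: 50 mM Tris-HCl pH 8.0, 10 mM MgCl2, 100 mM potassium glutamate, 10 mM DTT, 50 µg/mL BSA, 1 mM ATP. Run 37 °C, 15 min, stopped with 25 mM EDTA. IC50 in µM.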

Haemophilus influenzae [14] = test: Ratio of MBC to MIC against azithromycin-susceptible Haemophilus influenzae ATCC 49247; type: functional
Streptococcus pyogenes [15] = test: Antibacterial activity against MLSB-resistant Streptococcus pyogenes 12-206 harboring ermA gene assessed as reduction in microbial growth; type: functional
Streptococcus pneumoniae [16] = test: Antibacterial activity against MLSB-resistant Streptococcus pneumoniae 07P390 harboring ermB gene assessed as reduction in microbial growth; type: functional
Streptococcus pneumoniae [17] = test: Ratio of MBC to MIC against Erythromycin-susceptible Streptococcus pneumoniae ATCC 49619; type: functional
Escherichia coli [18] = test: Antibacterial activity against Escherichia coli BW25113 depletion of toIC efflux gene assessed as reduction in microbial growth; type: functional
[19] = target: T1, DNA gyrase (Escherichia coli); test: Poison activity at Escherichia coli DNA gyrase assessed as stabilization of DNA cleavage complex by measuring linear plasmid DNA formation using supercoiled pBR322 incubated for 15 mins by electrophoresis relative to ciprofloxacin; type: protein-complex assay
Summary of the method: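 Cleavage assay with 0.3 µg supercoiled pBR322 and 10 units E. coli gyrase. Buffer: 50 mM Tris-HCl pH 8.0, 10 mM MgCl2, 10 mM DTT, 50 µg/mL BSA, 1 mM ATP, 5 µg/mL tRNA; 37 °C, 15 min. Then 1% SDS for 5 min, then 25 mM EDTA plus 100 µg/mL proteinase K for 30 min. Phenol/chloroform extraction, then 1.2% agarose with ethidium bromide.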

Staphylococcus aureus [20] = test: Bactericidal activity against MLSB/methicillin-resistant Staphylococcus aureus 15B196; type: functional; summary of the method: as §1
Streptococcus pneumoniae [21] = test: Bactericidal activity against Erythromycin-susceptible Streptococcus pneumoniae ATCC 49619; type: functional; summary of the method: as §2
Streptococcus pneumoniae [22] = test: Antibacterial activity against Erythromycin-susceptible Streptococcus pneumoniae ATCC 49619 assessed as reduction in microbial growth; type: functional
Streptococcus pneumoniae [23] = test: Bactericidal activity against MLSB-resistant Streptococcus pneumoniae 07P390 harboring ermB gene assessed as reduction in microbial growth; type: functional; summary of the method: as §1
Haemophilus influenzae [24] = test: Antibacterial activity against azithromycin-susceptible Haemophilus influenzae ATCC 49247 assessed as reduction in microbial growth; type: functional
Streptococcus pyogenes [25] = test: Ratio of MBC to MIC against MLSB-resistant Streptococcus pyogenes 12-206 harboring ermA gene; type: functional
Staphylococcus aureus [26] = test: Antibacterial activity against MLSB/methicillin-resistant Staphylococcus aureus 15B196 assessed as reduction in microbial growth relative to ciprofloxacin; type: functional
Staphylococcus aureus [27] = test: Antibacterial activity against MLSB/methicillin/ciprofloxacin-resistant Staphylococcus aureus PU32 harboring ermA gene assessed as reduction in microbial growth relative to ciprofloxacin; type: functional
Staphylococcus aureus [28] = test: Bactericidal activity against MLSB/methicillin/ciprofloxacin-resistant Staphylococcus aureus PU32 harboring ermA gene; type: functional; summary of the method: as §1
Staphylococcus aureus [29] = test: Ratio of MBC to MIC against MLSB/methicillin/ciprofloxacin-resistant Staphylococcus aureus PU32 harboring ermA gene; type: functional

Row | Compound | MIC (Staphylococcus aureus [1]) [µg/mL] | Ratio (Staphylococcus aureus [2]) | Ratio (Streptococcus pneumoniae [3]) | MIC (Escherichia coli [4]) [µg/mL] | MIC (Streptococcus pneumoniae [5]) [µg/mL] | MBC (Streptococcus pneumoniae [6]) [µg/mL] | Ratio (Streptococcus pneumoniae [7]) | MBC (Haemophilus influenzae [8]) [µg/mL] | MIC (Staphylococcus aureus [9]) [µg/mL] | fold change (FC) (Haemophilus influenzae [10]) | EC [11] [µM] | MIC (Escherichia coli [12]) [µg/mL] | IC50 (DNA gyrase) [µM] | Ratio (Haemophilus influenzae [14]) | MIC (Streptococcus pneumoniae [16]) [µg/mL] | Ratio (Streptococcus pneumoniae [17]) | MIC (Escherichia coli [18]) [µg/mL] | Activity [19] [%] | MBC (Staphylococcus aureus [20]) [µg/mL] | MBC (Streptococcus pneumoniae [21]) [µg/mL] | also measured
1 | CC[C@H]1OC(=O)[C@H](C)[C@@H](OC(=O)Cc2ccccn2)[C@H](C)[C@@H](O[C@@H]2O[C@H](C)C[C@H](N(C)C)[C@H]2O)[C@](C)(OC(=O)CCN2CCN(c3c(F)cc4c(=O)c(C(N)=O)cn(C5CC5)c4c3OC)CC2C)C[C@@H](C)CN(C)[C@H](C)[C@@H](O)[C@]1(C)O (stereo partly specified) | 8 | 1 | 4 | 0.5 | 2 | 8 (≈ 7.03 µM) | 1 | 0.5 (≈ 0.439 µM) | 128 | 36 | 18.2 | 0.5 | 9.6 | 1 | 8 | 2 | 2 | 71 | 8 (≈ 7.03 µM) | 1 (≈ 0.878 µM) | MBC (Streptococcus pyogenes [13]): > 64 µg/mL; MIC (Streptococcus pyogenes [15]): 8 µg/mL; MIC (Streptococcus pneumoniae [22]): 0.5 µg/mL; MBC (Streptococcus pneumoniae [23]): 8 µg/mL; MIC (Haemophilus influenzae [24]): 0.5 µg/mL; Ratio (Streptococcus pyogenes [25]): >8; fold change (FC) (Staphylococcus aureus [26]): 1.2; fold change (FC) (Staphylococcus aureus [27]): 0.14; MBC (Staphylococcus aureus [28]): > 256 µg/mL
2 | CC[C@H]1OC(=O)[C@H](C)[C@@H](OC(=O)Cc2ccccn2)[C@H](C)[C@@H](O[C@@H]2O[C@H](C)C[C@H](N(C)C)[C@H]2O)[C@](C)(OC(=O)CCN2CCN(c3cc4c(cc3F)c(=O)c(C(=O)O)cn4C3CC3)CC2)C[C@@H](C)CN(C)[C@H](C)[C@@H](O)[C@]1(C)O | 16 | 8 | 2 | 1 | 2 | 4 (≈ 3.65 µM) | 8 | 0.25 (≈ 0.228 µM) | 16 | 19 | 69.5 | 1 | 44.1 | 1 | 4 | 2 | 4 | 28 | 128 (≈ 117 µM) | 0.25 (≈ 0.228 µM) | Ratio (Staphylococcus aureus [29]): >8; MIC (Streptococcus pneumoniae [22]): 0.125 µg/mL; MBC (Streptococcus pneumoniae [23]): 32 µg/mL; MIC (Haemophilus influenzae [24]): 0.25 µg/mL; fold change (FC) (Staphylococcus aureus [26]): 9.7; fold change (FC) (Staphylococcus aureus [27]): 0.076; MBC (Staphylococcus aureus [28]): > 128 µg/mL
